Sampled rows, rich in hits. Any-hit rate of the full collection: about 2.5%.
Rev-erbA mod – modulators of human Rev-erb alpha DNA binding | P20393 | Rev-erbα–FITC-DNA binding, fluorescence polarization, 90 min | activity, % at 10 µM | 370,000 tested, 0.79% active;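 active means activity above about 14%, limit read from the data; passing the limit was not always enough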
Target sequence (P20393 whole entry, looked up): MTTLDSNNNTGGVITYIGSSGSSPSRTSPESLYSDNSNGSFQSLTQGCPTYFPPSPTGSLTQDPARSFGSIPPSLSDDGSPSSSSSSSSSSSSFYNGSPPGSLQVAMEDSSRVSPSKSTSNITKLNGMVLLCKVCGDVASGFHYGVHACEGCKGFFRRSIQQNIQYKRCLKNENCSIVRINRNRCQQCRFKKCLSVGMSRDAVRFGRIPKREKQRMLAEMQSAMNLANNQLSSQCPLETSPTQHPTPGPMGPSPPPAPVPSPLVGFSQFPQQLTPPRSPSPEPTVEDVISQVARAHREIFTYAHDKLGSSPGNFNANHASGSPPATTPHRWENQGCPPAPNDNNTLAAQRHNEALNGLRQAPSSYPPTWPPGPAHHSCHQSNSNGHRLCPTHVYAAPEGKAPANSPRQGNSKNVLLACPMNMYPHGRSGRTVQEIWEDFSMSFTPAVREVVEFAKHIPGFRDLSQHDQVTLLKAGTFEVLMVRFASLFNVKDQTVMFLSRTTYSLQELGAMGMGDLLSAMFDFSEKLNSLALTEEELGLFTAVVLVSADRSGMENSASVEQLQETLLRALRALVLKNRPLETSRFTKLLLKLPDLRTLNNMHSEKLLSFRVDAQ
NTR1 ag – agonists of human neurotensin receptor NTR1; NTR1-U2OS beta-arrestin-GFP spot imaging, agonist mode; activation, % at 20 µM; 330,000 tested, 0.17% active; P30989;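 active means activation at or above 40% of the spot to cytoplasm intensity ratio, with at least 20 cells analyzed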
MC4R antagonist – antagonists of human melanocortin 4 receptor (MC4R) | MC4R-expressing cells, MTII-stimulated cAMP, LANCE TR-FRET | AID 540295 | inhibition, % at 6.5 µM | P32245 | 360,000 tested, 0.48% active;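 active means inhibition above its plate's cutoff, the mean of tested wells on that plate plus 3 SD, cut at about 29% in these data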
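System: U2OS cells stably expressing human melanocortin 4 receptor (MC4R). Reagent: Melanotan II challenge after compound preincubation. Doses: 6.5 µM. Times: 30-min compound, 1-h challenge, 1-h detection, room temperature. Measured by: TR-FRET with Eu-cAMP and labeled anti-cAMP, 671 nm. Replicates: singlicate.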
MC4R barr agon – agonists of human melanocortin 4 receptor (MC4R) beta-arrestin | P32245 | activation, % at 8.9 µM | 360,000 tested, 0.98% active | U2OS MC4R beta-arrestin complementation, luminescence; percent of melanotan II response, DMSO zero;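 active means activation above a per-plate cutoff, the mean activation of sample wells on that plate plus 3 SD, cut at about 8% in these data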
PG9 binder – small molecules binding HIV-1 gp120 antibody PG9. AID 624416. TR-FRET gp120-PG9 antibody binding. 360,000 tested, 0.43% active. inhibition, % at 6.7 µM; in the data active means inhibition above about 8.5%
NR1D1 mod conf – confirmation of modulators of human Rev-erb alpha DNA binding; shares compounds with Rev-erbA mod; Rev-erb alpha FITC-DNA binding, fluorescence polarization, 90 min; activation, % at 25 µM; 3,000 tested, 61% active; AID 1259319;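 active means activation at or above a set limit, or at least 3 SD above the negative control mean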
RORg counter – counter-screen for Rev-erb alpha modulators: RORgamma DNA binding; purified RORgamma protein-FITC-DNA binding, fluorescence polarization; IC50, µM; AID 1259320; shares compounds with Rev-erbA mod; 910 tested, 8% active;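 active means Compounds whose fitted half-maximal concentration for disrupting protein-DNA binding is below 10 micromolar; the record names Rev-erb in its text, so the target is in doubt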
Hits are given with their value; 0 = inactive; - = not tested or not shown.

SMILES	Rev-erbA mod	NTR1 ag	MC4R antagonist	MC4R barr agon	PG9 binder	NR1D1 mod conf	others
COC(=O)c1ccc(COc2ccc3c4c(c(=O)oc3c2)CCC4)o1	34	0	0	0	0	0
C[C@@H]1CC(=O)NN=C1c1ccc(NN=C(C#N)C#N)cc1	0	-	-	-	-	-
COCCOC(=O)c1c(NC(=O)CN2CCc3ccccc32)sc(C(N)=O)c1C	0	0	0	0	0	-
CCc1cc2c(=O)[nH]c(Cc3ccc(Cl)cc3)nc2s1	19	0	0	0	0	18
CCCC(=O)N(c1ccc(OCC)cc1)S(=O)(=O)c1ccc2c3c(cccc13)C(=O)N2C	43	0	0	0	0	0
C[C@@H]1CN([C@H](C)CO)C(=O)c2cc(NC(=O)Nc3ccccc3)ccc2O[C@@H](C)CCCCO[C@H]1CN(C)S(C)(=O)=O	0	-	-	-	0	-
COC(=O)C1=CN(c2ccc(N3CCOCC3)cc2)C(N)=C(C#N)C1c1cccc(F)c1 (stereo not drawn)	24	-	-	-	0	0
CCC(=O)N1CCCC(C)(C(=O)Nc2ccc3scnc3c2)C1 (stereo not drawn)	19	-	0	0	0	0
O=c1ccc(-c2ccc(S(=O)(=O)N3CCN(c4cccc(Cl)c4)CC3)o2)n[nH]1	76	0	0	0	0	86	RORg counter=0
CC(C)C[C@H](NC(=O)c1cccs1)C(=O)N1CCC[C@H]1C(=O)NCc1ccccc1	0	-	-	-	0	-
Cc1ccc(C(=O)N=c2sccn2C)cc1C	0	0	0	0	0	-
O=C(CCn1c(=O)c2cccn2c2cccnc21)NCc1cccc(Cl)c1	64	0	0	0	0	64	RORg counter=4.3
CCCNC(=O)c1nn2c(C(F)(F)F)cc(-c3ccccc3)nc2c1Br	28	0	0	0	0	21
Cn1c(N)c(C(=O)COC(=O)C2(c3ccccc3F)CCCC2)c(=O)n(C)c1=O	19	0	0	0	0	0
COc1ccc2oc(C(=O)OCC(=O)NCc3ccc(OC)c(OC)c3)c(C)c2c1	0	0	0	0	0	-
C=CCO[C@H]1CN(C(=O)OC)[C@@H]2C[C@H]1Oc1ccccc12	0	-	-	-	0	-
COc1ccc(OCC(=O)NNC(=O)Nc2cccc(Cl)c2)cc1	0	0	0	0	0	-
Cc1ccc(-c2nc3c(c(=O)c4ccccc4n3C)c(=O)n2-c2ccccc2)cc1	26	0	0	0	0	19
Cc1ccc2nc(NCCc3ccc(Cl)cc3)c3nncn3c2c1	28	0	0	0	0	0
COc1cccc(CO[C@H]2C=C[C@@H](c3ccccc3)O[C@@H]2CO)c1	0	-	-	-	-	-
CCOc1ccc(C(=O)OCC(=O)NCc2ccccc2)cc1OCC	0	0	0	0	0	-
Cc1ccc(-n2c(Cc3cccs3)nnc2SCc2ccc(C#N)cc2)cc1	0	-	-	-	-	-
CCOC(=O)C1=C(Nc2ccc(Br)cc2)CC(C)(O)C(C(=O)OCC)C1c1ccccc1 (stereo not drawn)	28	0	0	0	0	0
CCCCCCCCN1C(=O)[C@H](CC(=O)NCCCN2CCCC2=O)C[C@@]2(C(=O)OC)CC(C)(C)CC=C12	0	-	-	-	0	-
O=S1(=O)c2ccc(N3CCSCC3)cc2Oc2ccccc2CN1Cc1cn(Cc2ccc(F)cc2)nn1	20	-	-	-	-	19
SMILES	Rev-erbA mod	NTR1 ag	MC4R antagonist	MC4R barr agon	PG9 binder	NR1D1 mod conf	others
CC(C)(C)c1ccc(C(=O)c2c[nH]c(C(=O)NCc3cccs3)c2)cc1	96	0	0	0	0	94	RORg counter=0
Cc1ccc(N=c2c([N+](=O)[O-])nn(-c3ccccc3)n2O)c(C)c1	0	0	0	0	0	-
CC(=O)Nc1ccc(NC(=O)c2ccc(COc3ccccc3)cc2)cc1	0	0	0	0	0	-
COC(=O)c1cc2occc2n1CC(=O)Nc1cc(OC)cc(OC)c1	0	0	0	0	0	-
COC(=O)c1ccc(N/C=C/C(=O)c2ccc(OC)c(OC)c2)cc1	23	0	0	0	0	0
COc1ccc2cc(C(=O)N/N=C/c3sc4ccccc4c3O)ccc2c1	28	0	0	0	0	27
C[C@H]1Cn2nncc2Cn2c3ccccc3c(=O)n21	0	-	-	-	-	-
CC1(C)CC(=O)C(=Cc2cn(CCC#N)nc2-c2ccc(Cl)cc2)C(=O)C1	0	0	0	0	0	-
COC(=O)COc1ccc(S(=O)(=O)N2CCCCC2)cc1[N+](=O)[O-]	0	0	0	0	0	-
CCOC(=O)C(CN1CCCC1)c1ccccc1 (stereo not drawn)	21	0	0	0	0	0
COc1ccc2[nH]c3c(=O)n(Cc4ccc(C(=O)N5CCCCCC5)cc4)c(=S)[nH]c3c2c1	41	0	0	0	0	29
CC1CCN(Cc2cc(=O)oc3ccc(C(C)C)cc23)CC1	22	0	0	0	0	33	RORg counter=0
COc1ccc(CNC(=O)CN2C(=O)C3CCCN3c3ncc(Cl)cc32)cc1 (stereo not drawn)	43	0	0	0	0	36
O=C1c2c(Br)c(Br)c(Br)c(Br)c2C(=O)N1c1ccccn1	276	0	0	0	0	391	RORg counter=0
COc1ccc(C(=O)N2CCCC(CCC(=O)NCc3ccc(F)c(F)c3)C2)o1 (stereo not drawn)	15	0	0	0	0	0
COc1ccc(CCn2c(-c3ccc(OC)cc3)nc3c(c(=O)c4ccccc4n3C)c2=O)cc1	50	0	0	0	0	31	RORg counter=0
COc1ccc(/C=N/Nc2cc(N(C)C)nc(N(C)C)n2)cc1	0	0	0	0	0	-
CCOC(=O)COc1c(Cl)cc(C2NC(=S)NC(c3ccccc3)=C2C(C)=O)cc1OCC (stereo not drawn)	34	0	0	0	0	31	RORg counter=0
Cc1nnc(SCC(=O)Nc2cc(S(=O)(=O)N3CCCC3)ccc2Cl)n1C1CC1	0	0	0	0	0	-
CCN1C(=O)/C(=C2/Sc3ccc(OC)cc3N2C)SC1=Nc1ccc(OC)cc1	0	0	0	0	0	-
COc1ccccc1NC(=O)NC(N)=O	0	0	0	0	0	-
COC(=O)c1sc(C(F)(F)F)c(-c2ccccc2)c1S(=O)(=O)N1CCCC1	24	0	0	0	0	27
CCCCCCc1cc2cc(C(=O)Nc3ccccc3)c(=O)oc2cc1O	91	0	0	0	0	43	RORg counter=6.3
CCOC(=O)N1CCN(c2nc(-c3cccs3)cc(C(F)(F)F)n2)CC1	22	0	0	0	0	0
CCc1cc(=O)oc2cc3oc(C)c(C)c3cc12	0	0	0	0	0	-
COC(=O)c1sc2nc(-c3ccccc3)c3c(c2c1N)CCCC3	69	0	0	0	0	39	RORg counter=0
Cc1cc(NC(=O)c2cccc(C(=O)Nc3cc(C)on3)n2)no1	22	0	0	0	0	17
